{"data": "Results pooled from the literature", "target": "Beta-adrenergic receptor kinase 1 (GRK2, Homo sapiens, UniProt P25098)", "Sequence (P25098 1-689, as in one of the studies)": "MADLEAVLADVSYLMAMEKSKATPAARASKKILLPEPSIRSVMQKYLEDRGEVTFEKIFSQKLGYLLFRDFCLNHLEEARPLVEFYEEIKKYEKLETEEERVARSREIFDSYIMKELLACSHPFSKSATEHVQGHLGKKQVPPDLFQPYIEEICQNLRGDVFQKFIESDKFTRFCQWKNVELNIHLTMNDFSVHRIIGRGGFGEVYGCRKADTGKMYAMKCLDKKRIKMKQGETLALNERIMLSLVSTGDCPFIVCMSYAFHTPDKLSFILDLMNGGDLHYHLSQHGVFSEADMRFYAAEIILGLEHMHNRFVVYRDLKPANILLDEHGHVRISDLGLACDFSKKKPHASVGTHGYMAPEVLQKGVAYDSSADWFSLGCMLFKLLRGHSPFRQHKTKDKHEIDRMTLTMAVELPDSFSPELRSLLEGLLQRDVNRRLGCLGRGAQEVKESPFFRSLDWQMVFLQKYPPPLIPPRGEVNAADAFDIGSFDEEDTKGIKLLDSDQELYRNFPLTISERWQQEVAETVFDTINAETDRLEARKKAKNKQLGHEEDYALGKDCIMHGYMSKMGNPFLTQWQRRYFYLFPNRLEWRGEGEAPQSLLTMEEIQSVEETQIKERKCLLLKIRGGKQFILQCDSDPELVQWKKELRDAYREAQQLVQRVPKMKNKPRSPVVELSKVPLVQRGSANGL", "note": "Compare with care: the assays were run in different laboratories."}
{"SMILES": "O=C(NC[C@@H]1[C@H]2CN(C(=O)OCc3cc(C(F)(F)F)cc(C(F)(F)F)c3)C[C@@H]12)c1ccc2[nH]nnc2c1", "test": "cell-free assay, competition with immobilised ligand", "conditions": "1 µM", "quantity": "remaining binding", "value": "71%"}
{"SMILES": "c1ccc(CNc2nc(N3CCOc4ccccc43)nc3c2CCCC3)cc1", "test": "target engagement in cells, inhibitor, chemoproteomics", "conditions": "20 mM", "quantity": "inhibition", "value": "-6.7%"}
{"SMILES": "Cc1ccc(C(=O)NCc2ccsc2)cc1C#Cc1cn(C(C)C)c2ncnc(N)c12", "test": "enzyme activity, inhibitor", "conditions": "1 µM", "quantity": "activity vs control", "value": "101%"}
{"SMILES": "Cc1noc([C@H]2C[C@@H](c3ccc(C(F)(F)F)cc3)CN(C(=O)N3CCS(=O)(=O)C3)C2)n1", "test": "cell-free assay, competition with immobilised ligand", "conditions": "1 µM", "quantity": "remaining binding", "value": "83%"}
{"SMILES": "Nc1ncnc2occ(-c3ccc(NC(=O)Nc4cc(C(F)(F)F)ccc4F)cc3)c12", "test": "cell-free assay, inhibitor", "conditions": "20 µM", "quantity": "remaining signal", "value": "81%"}
{"SMILES": "COc1cc2ncnc(Nc3ccc(Oc4ccccc4)cc3C)c2cc1OC", "test": "enzyme activity, inhibitor", "conditions": "1 µM", "quantity": "inhibition", "value": "-1%"}
{"SMILES": "O=C1NC(=O)c2cc(Nc3ccc(F)cc3)c(Nc3ccc(F)cc3)cc21", "test": "cell-free assay", "conditions": "0.5 µM", "quantity": "remaining signal", "value": "104%"}
{"SMILES": "O=C(O)[C@H]1[C@H](Cn2nnc3ccccc3c2=O)CC[C@@H]1C(=O)c1ccc(OCCC2CCOCC2)cc1", "test": "cell-free assay, competition with immobilised ligand", "conditions": "1 µM", "quantity": "remaining binding", "value": "61%"}
{"SMILES": "CC(C)(O)[C@H]1CC[C@H](Nc2ccc3ncc(-c4cccc(C(F)(F)F)c4)n3n2)CC1", "test": "enzyme activity, inhibitor", "conditions": "1 µM", "quantity": "remaining activity", "value": "116%"}
{"SMILES": "CC(C)(C)c1nc2c(s1)c1nc(N)ncc1c1ccc(NS(=O)(=O)c3c(F)cccc3F)c(F)c12", "test": "enzyme activity, inhibitor, radiometric", "conditions": "1 µM", "quantity": "remaining activity", "value": "90%"}
{"SMILES": "CC1CCCN1c1nccc(-c2cnn3ncccc23)n1 (stereo not shown)", "test": "binding, competition with immobilised ligand", "conditions": "1 µM", "quantity": "remaining binding", "value": "69%"}
{"SMILES": "O=C(Nc1cnn(-c2csc(C(=O)NC3COC3)c2)c1)Nc1c(F)cccc1Cl", "test": "enzyme activity, inhibitor", "conditions": "5 µM", "quantity": "remaining activity", "value": "106%"}
{"SMILES": "CN1CC(Oc2cnc(C#N)cc2-c2ccn3nc(NC(=O)C4CC4)cc3c2)C1", "test": "enzyme activity, inhibitor", "conditions": "1 µM", "quantity": "inhibition", "value": "5%"}
{"SMILES": "O=C(NS(=O)(=O)c1ccc(NCC2CCOCC2)c([N+](=O)[O-])c1)c1ccc(N2CCN(Cc3ccc(C(F)(F)F)cc3-c3ccc(Cl)cc3)CC2)cc1Oc1cnc2[nH]ccc2c1", "test": "cell-free assay, competition with immobilised ligand", "conditions": "1 µM", "quantity": "remaining binding", "value": "91%"}
{"SMILES": "O=C(Nc1cnn(-c2csc(C(=O)NC3COC3)c2)c1)Nc1ccccc1Cl", "test": "enzyme activity, inhibitor", "conditions": "5 µM", "quantity": "remaining activity", "value": "96.1%"}
{"SMILES": "Cc1ccc(C(=O)Nc2ccc(CN3CCN(C)CC3)c(C(F)(F)F)c2)cc1C#Cc1cnc2cccnn12", "test": "enzyme activity, inhibitor", "conditions": "23.5 nM", "quantity": "remaining activity", "value": "77%"}
